Test [1] has as its target Protein kinase C gamma type (Homo sapiens) (UniProt P05129). The test can be described thus: Binding affinity to PKCgamma assessed as change in thermal denaturation at 10 uM by thermal stability shift assay. The method, boiled down:
(§1)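 Each compound was screened across a kinase panel by thermal stability shift assay. The read-out was the shift in protein melting temperature (ΔTm, in °C) relative to the unliganded kinase. A ΔTm of 4.0 °C served as the hit cutoff.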

In test [2] the target is Dual specificity protein kinase CLK4 (Homo sapiens) (UniProt Q9HAZ1). The test is described as follows: Binding affinity to CLK4 assessed as change in thermal denaturation at 10 uM by thermal stability shift assay. Summed up: as §1
Test [3] deals with Serine/threonine-protein kinase pim-1 (Homo sapiens, UniProt P11309). The test can be described thus: Binding affinity to PIM1 assessed as change in thermal denaturation at 10 uM by thermal stability shift assay. Summed up:
as §1

The target of test [4] is Serine/threonine-protein kinase pim-2 (Homo sapiens, UniProt Q9P1W9). The test can be described thus: Binding affinity to PIM2 assessed as change in thermal denaturation at 10 uM by thermal stability shift assay. Summed up: as §1
The target in test [5] is Serine/threonine-protein kinase 33 (Homo sapiens) (UniProt Q9BYT3). The test can be described thus: Binding affinity to STK33 assessed as change in thermal denaturation at 10 uM by thermal stability shift assay. Summed up:
as §1

The target in test [6] is T1, Myosin light chain kinase family member 4 (Homo sapiens) (UniProt Q86YV6).
T1 sequence (whole entry): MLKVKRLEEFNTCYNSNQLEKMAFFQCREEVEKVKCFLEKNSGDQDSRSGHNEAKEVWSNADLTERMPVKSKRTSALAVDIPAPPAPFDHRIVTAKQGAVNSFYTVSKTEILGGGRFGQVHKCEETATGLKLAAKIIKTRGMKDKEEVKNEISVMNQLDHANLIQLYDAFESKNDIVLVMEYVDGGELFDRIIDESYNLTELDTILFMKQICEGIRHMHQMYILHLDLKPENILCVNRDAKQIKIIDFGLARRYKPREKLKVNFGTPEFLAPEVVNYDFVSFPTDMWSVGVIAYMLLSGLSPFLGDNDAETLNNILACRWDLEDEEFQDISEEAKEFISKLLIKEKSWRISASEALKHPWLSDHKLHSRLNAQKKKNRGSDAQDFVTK
The test can be described thus: Binding affinity to SGK085 assessed as change in thermal denaturation at 10 uM by thermal stability shift assay. Summed up:
as §1

For test [7], the target named is T2, Serine/threonine-protein kinase 17A (Homo sapiens) (UniProt Q9UEE5).
T2 sequence (whole entry): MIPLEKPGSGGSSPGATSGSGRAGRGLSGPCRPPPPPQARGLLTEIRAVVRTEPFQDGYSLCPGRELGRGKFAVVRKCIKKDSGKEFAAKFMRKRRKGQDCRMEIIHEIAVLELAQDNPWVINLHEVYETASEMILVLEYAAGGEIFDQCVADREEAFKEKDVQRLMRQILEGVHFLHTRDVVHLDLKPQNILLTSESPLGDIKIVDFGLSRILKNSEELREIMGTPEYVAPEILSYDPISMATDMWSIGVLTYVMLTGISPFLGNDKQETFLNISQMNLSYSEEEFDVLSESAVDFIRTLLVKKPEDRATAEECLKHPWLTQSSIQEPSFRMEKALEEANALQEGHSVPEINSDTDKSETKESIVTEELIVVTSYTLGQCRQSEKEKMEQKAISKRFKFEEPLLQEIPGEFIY
The test can be described thus: Binding affinity to DRAK1 assessed as change in thermal denaturation at 10 uM by thermal stability shift assay. The method, boiled down: as §1

For test [8], the target named is Serine/threonine-protein kinase PLK1 (Homo sapiens) (UniProt P53350). The test is described as follows: Binding affinity to PLK1 assessed as change in thermal denaturation at 10 uM by thermal stability shift assay. Summed up: as §1
For test [9], the target named is Glycogen synthase kinase-3 beta (Homo sapiens) (UniProt P49841). The test is described as follows: Binding affinity to GSK3-beta assessed as change in thermal denaturation at 10 uM by thermal stability shift assay. The method, boiled down:
as §1

The target in test [10] is Serine/threonine-protein kinase pim-3 (Homo sapiens, UniProt Q86V86). The test is described as follows: Binding affinity to PIM3 assessed as change in thermal denaturation at 10 uM by thermal stability shift assay. Summed up:
as §1

Test [11] addresses T3, Dual specificity tyrosine-phosphorylation-regulated kinase 2 (Homo sapiens) (UniProt Q92630).
T3 sequence (whole entry): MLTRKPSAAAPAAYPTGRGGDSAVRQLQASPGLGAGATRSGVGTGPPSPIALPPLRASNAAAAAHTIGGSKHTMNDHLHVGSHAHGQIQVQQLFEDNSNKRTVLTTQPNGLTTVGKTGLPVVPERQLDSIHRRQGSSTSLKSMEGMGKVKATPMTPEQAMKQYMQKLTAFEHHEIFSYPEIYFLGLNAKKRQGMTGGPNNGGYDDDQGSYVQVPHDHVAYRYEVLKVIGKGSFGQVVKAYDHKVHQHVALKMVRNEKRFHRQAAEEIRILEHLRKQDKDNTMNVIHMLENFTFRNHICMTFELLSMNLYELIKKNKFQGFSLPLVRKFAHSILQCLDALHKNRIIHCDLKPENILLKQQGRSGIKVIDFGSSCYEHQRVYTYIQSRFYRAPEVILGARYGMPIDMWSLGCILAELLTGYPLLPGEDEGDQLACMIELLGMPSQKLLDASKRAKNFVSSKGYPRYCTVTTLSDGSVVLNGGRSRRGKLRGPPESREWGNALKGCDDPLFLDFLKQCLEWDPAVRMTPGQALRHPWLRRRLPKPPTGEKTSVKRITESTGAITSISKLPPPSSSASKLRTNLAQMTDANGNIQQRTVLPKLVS
The test is described as follows: Binding affinity to DYRK2 assessed as change in thermal denaturation at 10 uM by thermal stability shift assay. Summed up: as §1

The target in test [12] is T4, Serine/threonine-protein kinase 17B (Homo sapiens) (UniProt O94768).
T4 sequence (whole entry): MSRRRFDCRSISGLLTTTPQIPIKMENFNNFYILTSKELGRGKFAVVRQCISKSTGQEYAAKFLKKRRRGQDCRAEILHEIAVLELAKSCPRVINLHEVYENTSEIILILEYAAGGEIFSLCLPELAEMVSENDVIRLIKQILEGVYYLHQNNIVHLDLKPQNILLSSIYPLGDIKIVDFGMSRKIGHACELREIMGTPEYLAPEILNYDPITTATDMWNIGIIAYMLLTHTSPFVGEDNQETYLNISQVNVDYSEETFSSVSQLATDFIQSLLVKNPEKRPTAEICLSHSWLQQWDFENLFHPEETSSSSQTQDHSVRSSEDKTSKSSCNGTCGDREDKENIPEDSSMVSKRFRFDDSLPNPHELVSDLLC
The test is described as follows: Binding affinity to DRAK2 assessed as change in thermal denaturation at 10 uM by thermal stability shift assay. The method, boiled down:
as §1

Test [13] concerns the target AP2-associated protein kinase 1 (Homo sapiens) (UniProt Q2M2I8). The test is described as follows: Binding affinity to AAK1 assessed as change in thermal denaturation at 10 uM by thermal stability shift assay. The method, boiled down: as §1
Test [14] concerns the target Death-associated protein kinase 3 (Homo sapiens) (UniProt O43293). The test is described as follows: Binding affinity to N-terminus His6-tagged DAPK3 expressed in Escherichia coli BL21 (DE3) cells coexpressing pCOEX assessed as change in thermal denaturation at 10 uM by thermal stability shift assay. Summed up: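 DAPK3 was expressed in E. coli grown in TB with kanamycin and chloramphenicol at 37 °C, cooled to 25 °C, and induced with 0.5 mM IPTG. Binding was read as thermal-shift ΔTm in °C.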

This is an account of results in ChEMBL document CHEMBL1944596, “7,8-dichloro-1-oxo-β-carbolines as a versatile scaffold for the development of potent and selective kinase inhibitors with unusual binding modes” (J Med Chem, 2012).

Death-associated protein kinase 3 (Homo sapiens), sequence (O43293 whole entry, looked up): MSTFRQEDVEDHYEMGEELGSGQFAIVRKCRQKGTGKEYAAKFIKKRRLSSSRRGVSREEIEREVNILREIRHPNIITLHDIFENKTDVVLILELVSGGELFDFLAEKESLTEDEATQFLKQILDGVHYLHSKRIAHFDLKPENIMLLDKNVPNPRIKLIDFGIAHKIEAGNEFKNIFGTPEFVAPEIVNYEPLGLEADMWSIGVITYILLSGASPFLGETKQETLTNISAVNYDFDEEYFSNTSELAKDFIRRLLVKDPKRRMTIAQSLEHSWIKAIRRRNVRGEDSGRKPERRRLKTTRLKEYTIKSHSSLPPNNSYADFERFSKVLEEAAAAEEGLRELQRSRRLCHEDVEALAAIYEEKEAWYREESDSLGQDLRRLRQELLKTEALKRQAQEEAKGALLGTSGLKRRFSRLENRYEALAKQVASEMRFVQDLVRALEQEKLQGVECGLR
Serine/threonine-protein kinase 33 (Homo sapiens), sequence (Q9BYT3 whole entry, looked up): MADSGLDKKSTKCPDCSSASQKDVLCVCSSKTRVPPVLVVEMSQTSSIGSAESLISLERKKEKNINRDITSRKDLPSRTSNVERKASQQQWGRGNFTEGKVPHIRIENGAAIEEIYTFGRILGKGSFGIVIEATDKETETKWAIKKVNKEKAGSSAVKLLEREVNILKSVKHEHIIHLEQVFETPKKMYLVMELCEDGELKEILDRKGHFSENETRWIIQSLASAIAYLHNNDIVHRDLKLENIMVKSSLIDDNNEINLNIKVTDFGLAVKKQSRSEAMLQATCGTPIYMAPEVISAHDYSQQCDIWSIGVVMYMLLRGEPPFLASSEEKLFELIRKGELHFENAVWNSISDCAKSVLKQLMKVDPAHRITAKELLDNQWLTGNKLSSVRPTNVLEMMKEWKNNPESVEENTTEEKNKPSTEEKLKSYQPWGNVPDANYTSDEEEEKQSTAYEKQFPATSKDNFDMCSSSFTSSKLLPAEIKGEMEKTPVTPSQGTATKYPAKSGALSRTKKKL
Serine/threonine-protein kinase pim-1, sequence (P11309 whole entry, looked up): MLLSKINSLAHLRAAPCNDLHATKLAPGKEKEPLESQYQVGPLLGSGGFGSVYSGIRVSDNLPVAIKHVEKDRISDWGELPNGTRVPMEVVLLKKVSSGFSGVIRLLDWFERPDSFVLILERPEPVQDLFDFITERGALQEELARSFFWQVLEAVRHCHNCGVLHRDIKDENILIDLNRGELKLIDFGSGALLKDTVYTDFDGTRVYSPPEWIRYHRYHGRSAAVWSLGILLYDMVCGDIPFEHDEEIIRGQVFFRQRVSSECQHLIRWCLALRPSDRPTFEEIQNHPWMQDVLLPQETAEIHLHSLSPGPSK
Serine/threonine-protein kinase pim-2, sequence (Q9P1W9 whole entry, looked up): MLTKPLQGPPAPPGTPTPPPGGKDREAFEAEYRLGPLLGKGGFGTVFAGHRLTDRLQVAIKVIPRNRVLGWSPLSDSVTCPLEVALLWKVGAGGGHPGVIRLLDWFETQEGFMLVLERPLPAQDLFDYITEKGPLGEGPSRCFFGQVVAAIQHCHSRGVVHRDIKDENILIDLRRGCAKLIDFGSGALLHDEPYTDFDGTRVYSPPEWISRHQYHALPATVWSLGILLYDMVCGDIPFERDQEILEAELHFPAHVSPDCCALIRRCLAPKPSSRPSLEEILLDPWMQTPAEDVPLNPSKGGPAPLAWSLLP
AP2-associated protein kinase 1 (Homo sapiens), sequence (Q2M2I8 whole entry, looked up): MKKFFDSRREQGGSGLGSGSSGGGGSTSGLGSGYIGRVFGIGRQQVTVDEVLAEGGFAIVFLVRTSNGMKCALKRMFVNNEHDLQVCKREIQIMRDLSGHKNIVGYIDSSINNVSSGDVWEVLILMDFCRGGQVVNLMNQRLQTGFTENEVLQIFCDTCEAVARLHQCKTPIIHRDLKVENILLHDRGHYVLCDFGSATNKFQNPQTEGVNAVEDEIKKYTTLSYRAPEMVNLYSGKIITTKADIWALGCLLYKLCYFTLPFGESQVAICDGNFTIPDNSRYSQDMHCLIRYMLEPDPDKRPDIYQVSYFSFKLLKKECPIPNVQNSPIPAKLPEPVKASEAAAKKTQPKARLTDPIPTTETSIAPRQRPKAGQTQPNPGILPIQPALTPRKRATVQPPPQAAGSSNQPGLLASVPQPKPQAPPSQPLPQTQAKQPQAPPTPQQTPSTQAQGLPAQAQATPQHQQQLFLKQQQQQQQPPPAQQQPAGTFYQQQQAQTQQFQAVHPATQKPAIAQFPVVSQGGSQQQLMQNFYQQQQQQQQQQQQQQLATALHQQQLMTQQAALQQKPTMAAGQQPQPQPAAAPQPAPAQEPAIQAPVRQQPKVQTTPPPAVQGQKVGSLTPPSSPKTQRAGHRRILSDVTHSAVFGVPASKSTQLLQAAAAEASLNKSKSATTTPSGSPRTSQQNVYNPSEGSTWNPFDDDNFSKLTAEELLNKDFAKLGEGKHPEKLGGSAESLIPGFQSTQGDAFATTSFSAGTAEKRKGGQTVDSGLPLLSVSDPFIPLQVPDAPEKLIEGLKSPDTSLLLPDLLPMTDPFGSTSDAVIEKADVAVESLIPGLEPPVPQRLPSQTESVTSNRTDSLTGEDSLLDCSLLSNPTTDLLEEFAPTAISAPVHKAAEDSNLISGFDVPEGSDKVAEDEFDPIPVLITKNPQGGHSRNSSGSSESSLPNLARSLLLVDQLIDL
Dual specificity protein kinase CLK4 (Homo sapiens), sequence (Q9HAZ1 whole entry, looked up): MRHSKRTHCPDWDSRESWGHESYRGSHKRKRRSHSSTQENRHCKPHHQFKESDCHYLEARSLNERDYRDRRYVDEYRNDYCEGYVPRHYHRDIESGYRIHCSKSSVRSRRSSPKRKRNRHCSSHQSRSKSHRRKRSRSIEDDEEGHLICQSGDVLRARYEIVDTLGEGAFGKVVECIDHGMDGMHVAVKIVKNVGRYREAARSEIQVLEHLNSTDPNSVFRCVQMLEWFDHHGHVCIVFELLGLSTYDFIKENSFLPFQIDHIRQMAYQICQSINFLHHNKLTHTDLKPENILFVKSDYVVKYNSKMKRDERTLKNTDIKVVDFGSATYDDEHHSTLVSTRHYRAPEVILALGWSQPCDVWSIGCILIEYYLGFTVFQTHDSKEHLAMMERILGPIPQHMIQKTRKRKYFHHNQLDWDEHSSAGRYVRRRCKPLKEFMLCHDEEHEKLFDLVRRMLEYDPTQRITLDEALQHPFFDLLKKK
Serine/threonine-protein kinase PLK1 (Homo sapiens), sequence (P53350 whole entry): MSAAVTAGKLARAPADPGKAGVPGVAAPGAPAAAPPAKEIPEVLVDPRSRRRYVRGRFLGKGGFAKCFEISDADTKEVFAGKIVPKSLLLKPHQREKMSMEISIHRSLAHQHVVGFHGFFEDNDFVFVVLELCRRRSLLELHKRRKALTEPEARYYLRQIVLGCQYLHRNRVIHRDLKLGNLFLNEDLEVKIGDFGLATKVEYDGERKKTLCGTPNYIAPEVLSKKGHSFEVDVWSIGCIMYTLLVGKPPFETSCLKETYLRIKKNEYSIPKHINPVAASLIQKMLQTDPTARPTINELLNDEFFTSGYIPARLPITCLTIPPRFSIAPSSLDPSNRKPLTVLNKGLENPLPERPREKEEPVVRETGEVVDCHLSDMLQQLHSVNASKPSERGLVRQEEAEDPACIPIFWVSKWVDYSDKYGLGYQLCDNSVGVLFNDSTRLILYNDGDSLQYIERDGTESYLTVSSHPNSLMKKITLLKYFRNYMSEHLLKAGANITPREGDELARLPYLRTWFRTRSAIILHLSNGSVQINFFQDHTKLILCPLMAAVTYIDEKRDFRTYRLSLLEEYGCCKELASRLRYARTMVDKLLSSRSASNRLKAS

For `Cn1c2c(c3ccc(Cl)c(Cl)c31)C(C#N)C1(CCCC1)NC2=O` (stereo unspecified), the ΔTm (in general, the shift of the melting midpoint relative to a reference) in [1] was found to be 0.5 °C; in test [2], 3.3 °C; in test [3] it was 3.8 °C; in test [4] it was 1.6 °C; in test [5], 0.2 °C; in test [6], 0.1 °C. Further, the ΔTm in test [7] was determined as 2 °C; in test [8], 1.3 °C; in [9], 2.5 °C; in test [10] it was 3.8 °C; in test [11], 0.7 °C; in [12] it was 2.6 °C. Besides, the ΔTm in [13] and in test [14] was 1.5 °C throughout.

In the case of `N#CC1c2c([nH]c3c(Cl)c(Cl)ccc23)C(=O)NC12CCCCC2` (racemic), the ΔTm worked out at 1.3 °C in test [1]; 5.7 °C in test [2]; 4.9 °C in test [3]; 1.4 °C in test [4]; 0.5 °C in test [5]; 1.2 °C in [6]. Further, the shift in melting temperature (ΔTm) came to 2.2 °C in test [7]; 0.3 °C in [8]; 2.6 °C in test [9]; 4.9 °C in test [10]; 1.4 °C in test [11]; 2.3 °C in [12]. The ΔTm turned out to be 2.4 °C in test [13] and 3.4 °C in [14].

For `Cn1c2c(Cl)c(Cl)ccc2c2cc(N)[nH]c(=O)c21`, the shift in melting temperature (ΔTm) in test [1] stood at 0.2 °C; in [2], 2.1 °C; in test [3], 4 °C; in [4] it was 3 °C; in test [5], 0.4 °C; in test [6] it was 2.9 °C. For the same compound, the ΔTm was 6.9 °C in test [7]; 1.4 °C in test [8]; 2.9 °C in test [9]; 3.6 °C in [10]; 2.4 °C in test [11]; 3 °C in test [12]. Moreover, the ΔTm was determined as 2 °C in test [13] and 2.6 °C in test [14].

Regarding `CCC1(CC)NC(=O)c2c(c3ccc(Cl)c(Cl)c3n2C)C1C#N` (stereo unspecified), the thermal shift (ΔTm) in test [1] is 0.8 °C; in [2] it was 2.8 °C; in test [3] it was 3.3 °C; in [4], 2 °C; in test [5], 0.6 °C; in test [6], 0.4 °C. Further, the ΔTm in test [7] was 2.6 °C; in test [8], 0.9 °C; in [9], 2 °C; in test [10], 3.4 °C; in test [11], 0.6 °C; in [12], 2.9 °C. Further, the ΔTm is 1.7 °C in [13] and 2.4 °C in test [14].

Turning to `CC1(C)NC(=O)c2[nH]c3c(Cl)c(Cl)ccc3c2C1C#N` (stereo unspecified), the ΔTm in test [1] was 0.7 °C; in test [2], 4.9 °C; in test [3], 3.5 °C; in test [4] it was 2.3 °C; in [5], 1.1 °C; in [6] it was 3.1 °C. Further, the ΔTm in test [7] was 3 °C; in test [8], 4 °C; in test [9] it was 4.7 °C; in test [10], 4 °C; in [11], 1.3 °C; in [12], 2.1 °C. Also, the ΔTm is 1.1 °C in test [13] and 2 °C in test [14].

Regarding `Cn1c2c(c3ccc(Cl)c(Cl)c31)C(CN)C(C)(C)NC2=O` (racemic), the ΔTm was determined as 1.7 °C in test [1]; 2.8 °C in test [2]; 3.6 °C in test [3]; 3.2 °C in [4]; 0.9 °C in test [5]; 0.2 °C in [6]. The ΔTm in test [7] is 7.5 °C; in [8] it was -0.6 °C; in test [9], 0.6 °C; in [10] it was 3.7 °C; in test [11], 0.2 °C; in test [12] it was 6.4 °C. In addition, the shift in melting temperature (ΔTm) came to 0.8 °C in test [13] and 3.6 °C in [14].

Take `Cn1c2c(c3ccc(Cl)c(Cl)c31)C(C#N)C1(CCNCC1)NC2=O` (racemic): the ΔTm in [1] is 6.1 °C; in test [2], 4.6 °C; in test [3], 10.7 °C; in [4], 6.5 °C; in [5], 5.9 °C; in [6], 3.5 °C. Further, the ΔTm in test [7] is 4.3 °C; in test [8], 1.4 °C; in test [9] it was 3.9 °C; in test [10] it was 9.6 °C; in test [11], 3.6 °C; in [12], 3.4 °C. In addition, the values for the ΔTm in [13] and in test [14] were 1.5 °C and 10.6 °C, respectively.

On to `CN1CCC2(CC1)NC(=O)c1c(c3ccc(Cl)c(Cl)c3n1C)C2C#N` (racemic), for which the ΔTm in test [1] turned out to be 3.9 °C; in [2], 2.1 °C; in test [3], 7.7 °C; in [4] it was 5.2 °C; in test [5] it was 2.2 °C; in test [6], 1.5 °C. The ΔTm in test [7] was found to be 2.7 °C; in test [8], 0.6 °C; in [9] it was 2.2 °C; in test [10], 7.2 °C; in test [11], 1.3 °C; in [12], 1.2 °C. The ΔTm in test [13] turned out to be 0.9 °C; in test [14], 6.3 °C.

Turning to `Cn1c2c(c3ccc(Cl)c(Cl)c31)C(C#N)C1(CCOCC1)NC2=O` (stereo unspecified), the ΔTm amounted to 1 °C in test [1]; 2.8 °C in [2]; 4.8 °C in [3]; 2.2 °C in test [4]; 0.7 °C in test [5]; 0.5 °C in test [6]. In addition, the ΔTm is 2.7 °C in [7]; 0.8 °C in test [8]; 3.4 °C in test [9]; 4.7 °C in test [10]; 1 °C in test [11]; 1.7 °C in [12]. The ΔTm in [13] came to 2.6 °C; in [14] it was 3.1 °C.
